From ChEMBL document CHEMBL1128317, “Phenoxypropylamines: a new series of squalene synthase inhibitors” (J Med Chem, 1995) come the findings set out here.

SMILES strings stand for the structures.

For the assay, the target named is T1, Squalene synthase (Rattus norvegicus, UniProt Q02769).
T1 sequence (Q02769 whole entry): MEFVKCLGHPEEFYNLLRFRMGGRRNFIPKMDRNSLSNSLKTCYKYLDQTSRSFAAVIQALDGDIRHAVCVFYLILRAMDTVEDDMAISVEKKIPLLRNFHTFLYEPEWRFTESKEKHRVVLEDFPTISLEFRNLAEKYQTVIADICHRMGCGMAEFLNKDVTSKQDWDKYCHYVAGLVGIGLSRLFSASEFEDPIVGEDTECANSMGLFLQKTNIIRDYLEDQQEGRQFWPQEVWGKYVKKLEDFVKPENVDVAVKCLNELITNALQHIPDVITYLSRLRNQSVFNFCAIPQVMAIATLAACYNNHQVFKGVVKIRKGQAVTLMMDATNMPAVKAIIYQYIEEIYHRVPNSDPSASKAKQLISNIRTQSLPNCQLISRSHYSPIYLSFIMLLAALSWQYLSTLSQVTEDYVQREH
The experiment in a line: Inhibition of rat microsomal squalene synthase. Put shortly: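 Rat liver microsomal protein (20 μg) incubated at 37 °C in 50 mM potassium phosphate with 4.95 mM MgCl2, 9.9 mM KF and 0.9 mM NADPH. 1-[3H]farnesyl pyrophosphate was added to 20 μM final, and the reaction was stopped after 15 min with 4% KOH. Labeled squalene was isolated on a C18 column. IC50 was derived from % inhibition versus controls (duplicates per concentration, 6–8 controls).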
As a reminder, the IC50 is the concentration that inhibits the measured activity by half. With `CC(C)NCC(O)COc1ccccc1Cc1ccccc1` (stereo not given), the IC50 was found to be 8800 nM.

`C=CCc1cc(C(=O)OCC)ccc1OCCCNC(C)C` had an IC50 of 0.05 nM.

Regarding `C=CCc1cc(OCCCC)ccc1OCCCNC(C)C`, the midpoint of inhibition, the IC50, lay at 0.6 nM.

For the molecule `CC(C)NCCCOc1ccccc1Cc1ccccc1`, the IC50 stood at 12 nM.

Turning to `C=CCc1cc(N)ccc1OCCCNC(C)C`, the IC50 stood at 250 nM. This IC50 is about 21-fold higher than that of the molecule before.

For the molecule `C=CCc1cc(NC(C)=O)ccc1OCCCNC(C)C`, it took 65 nM to reach half-maximal inhibition (IC50). This IC50 lies about 3.8-fold lower than the previous one.

For the molecule `CC(C)=CCC/C(C)=C/CC/C(C)=C/CCOP(=O)(O)C(=O)O`, the concentration for half-maximal inhibition (IC50) stood at 30000 nM.

As for `CCC(=O)Nc1ccc(OCC(O)CNC(C)C)c(Cc2ccccc2)c1` (stereo not given), the IC50 is 900 nM. Against the preceding molecule, the IC50 is about 33-fold lower.

Regarding `CCC(=O)Oc1ccc(OCCCNC(C)C)cc1`, the midpoint of inhibition, the IC50, lay at 3 nM.

For the molecule `CC(C)NCCCOc1ccc(-c2cccnc2)cc1`, the half-maximal inhibitory concentration (IC50) was more than 2500 nM.

Regarding `CCCCOc1ccc(OCCCNC(C)C)cc1`, inhibition was half-maximal at 56 nM (IC50).

For the molecule `CC(C)=CCC/C(C)=C/c1ccccc1OCCCN(C)C(C)C`, the IC50 is more than 2500 nM.

For `CC(C)NCCCOc1ccc(-c2ccccc2)cc1`, the midpoint of inhibition, the IC50, lay at 170 nM.

Regarding `CCCCOc1ccc(OCC(CNC(C)C)OC)cc1` (stereo not given), the IC50 came to 3300 nM.

`C=CCc1cc(C(=O)CCC)ccc1OCC(O)CNC(C)C` (stereo not given) came in with an IC50 of 4.5 nM.

Take `C=CCc1ccccc1OCCCNC(C)C`: the concentration for half-maximal inhibition (IC50) was 56 nM.

In turn, `CCOC(=O)c1ccc(OCC(O)CNC(C)C)cc1` (stereo not given) registered an IC50 of 1400 nM.

`CC(C)NCC(O)COc1ccc(-c2ccccc2)cc1` (stereo not given) registered a 50% inhibitory concentration (IC50) of 3000 nM.

Take `C=CCc1cc(-c2ccccc2)ccc1OCCCNC(C)C`: it took 0.004 nM to reach half-maximal inhibition (IC50). In other words, the picomolar range.

On to `CCC(=O)Nc1ccc(OCCCNC(C)C)c(Cc2ccccc2)c1`, for which the IC50 amounted to 0.6 nM. This IC50 lies about 150-fold higher than the previous one.

`C=CCc1ccccc1OCC(O)CNC(C)C` (stereo not given) [ALPRENOLOL] showed an IC50 of 4200 nM.

In the case of `CC(C)NCCCOc1cccc(-c2ccccc2)c1`, the IC50 was found to be 600 nM.

Molecule `C=CCc1cc(NC(=O)CC)ccc1OCCCNC(C)C` came in with a half-inhibitory concentration (IC50) of 5 nM.

`C=CCc1cc(C(=O)CCC)ccc1OCCCNC(C)C` came in with a half-maximal inhibitory concentration (IC50) of 1 nM.

Regarding `CC(=O)Nc1ccc(OCCCNC(C)C)cc1`, the half-maximal inhibitory concentration (IC50) is more than 2500 nM.
